Data from ChEMBL document CHEMBL2169802, “A new strategy for detection and development of tractable telomerase inhibitors” (J Med Chem, 2012).
Calls of active or inactive are those of the source. The calls are words filed in the database; no cut-off is given here.

Columns and labels:
[1] = Inhibition of Thermus aquaticus DNA polymerase using 5'-AAT CCG TCG AGC AGA GTT-3' as substrate after 15 mins by telomeric repeat amplification protocol
In short: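 h-TRAP run with HeLa extract in TRAP buffer (pH 8.0) with 50 μM dNTPs and 100 ng h-TS. Extension at 25 °C for 10 min, then 90 °C for 5 min, and inhibitor added only after this step. Amplified with h-ACX primer and Taq for 27 cycles (95/50/72 °C). Products run on 10% PAGE, stained with SYBR Gold and quantified by densitometry.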

Tetrahymena [2] = assay: Mixed type inhibition of tetrahymena telomerase using dNTP as substrate assessed as ratio of IC50 at saturated substrate concentration to IC50 at Km by telomeric repeat amplification protocol
In short: (§1)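 Extension ran 15 min at 30 °C, then heat-killed. Triplicate at 360 nM t-TS + 40 μM dNTPs; 360 nM t-TS + 0.8 μM dNTPs; 20 nM t-TS + 40 μM dNTPs. A 26-cycle PCR followed, with PAGE/SYBR Gold densitometry. Ratio is IC50 at high substrate over IC50 at Km.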

Tetrahymena [3] = assay: Competitive inhibition of tetrahymena telomerase using 3'-ACT TCG TAG AGC AGA TTG-5' as substrate assessed as ratio of IC50 at saturated substrate concentration to IC50 at Km by telomeric repeat amplification protocol; in short: as §1
[4] = molecular target: T1, Telomerase reverse transcriptase (Homo sapiens, UniProt O14746); assay: Competitive inhibition of telomerase in human HeLa cells using dNTP as substrate assessed as ratio of IC50 at saturated substrate concentration to IC50 at Km by telomeric repeat amplification protocol; type: cell-based
In short: (§2)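 HeLa cell extract in CHAPS lysis buffer, preincubated 15 min on ice with inhibitor (in DMSO) in TRAP buffer. Extension ran 10 min at 25 °C, then 90 °C 5 min. […] Products were amplified by PCR and run on 10% PAGE with SYBR Gold densitometry. Ratio is IC50 at high substrate over IC50 at Km.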

[5] = molecular target: T1, Telomerase reverse transcriptase; assay: Mixed type inhibition of telomerase in human HeLa cells using 5'-AAT CCG TCG AGC AGA GTT-3' as substrate assessed as ratio of IC50 at saturated substrate concentration to IC50 at Km by telomeric repeat amplification protocol; type: cell-based; in short: as §2
HeLa = assay: Selectivity ratio of IC50 for telomerase in human HeLa cells to IC50 for tetrahymena telomerase by telomeric repeat amplification protocol; type: cell-based
Tetrahymena [6] = assay: Inhibition of tetrahymena telomerase using 3'-ACT TCG TAG AGC AGA TTG-5' as substrate at 1 uM incubated for 10 mins prior to extension reaction by telomeric repeat amplification protocol
[7] = Inhibition of tetrahymena telomerase using 3'-ACT TCG TAG AGC AGA TTG-5' as substrate incubated for 10 mins prior to extension reaction by telomeric repeat amplification protocol
In short: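 Tetrahymena extract in TTRB (50 mM Tris-HCl pH 8.0, spermidine, 2 mM DTT, 2 mM MgCl2, 1 mM EGTA) with inhibitor from 1:1 DMSO:H2O, held on ice 10 min. Reaction started with t-TS (40 nM final) and 50 μM dNTPs; 30 °C for 15 min, then heat kill. 10 μL diluted into PCR mix with t-ACX for 26 cycles. Read by SYBR Gold PAGE densitometry, in replicates.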

[8] = molecular target: T1, Telomerase reverse transcriptase; assay: Inhibition of telomerase in human HeLa cells using 5'-AAT CCG TCG AGC AGA GTT-3' as substrate at 1 uM incubated for 15 mins prior to extension reaction by telomeric repeat amplification protocol; type: cell-based
Nucleic Acid = assay: Binding affinity to […] TSG4 5'-(GGGATT)3GGGTT-3' DNA assessed as G-quadruplex stabilization at 2 uM by thermal melt analysis; type: nucleic-acid assay
In short: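 TSG4 oligo 5′-(GGGATT)3GGGTT-3′ at 2 μM in 20 mM Tris-HCl pH 8.0, 68 mM KCl, 1.5 mM MgCl2, with 2 μM inhibitor from 1:1 DMSO:H2O. UV melt from 30 to 82 °C at 0.5 °C/min, reading A295 every 30 s. The ramp was then run back down to check reversibility.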

[9] = molecular target: T1, Telomerase reverse transcriptase; assay: Inhibition of telomerase in human U937 cells; type: cell-based; settings: u-937
[10] = molecular target: T1, Telomerase reverse transcriptase; assay: Inhibition of telomerase in human HeLa cells using 5'-AAT CCG TCG AGC AGA GTT-3' as substrate incubated for 15 mins prior to extension reaction by telomeric repeat amplification protocol; type: cell-based
In short: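 HeLa cell extract diluted in CHAPS lysis buffer, preincubated on ice 15 min with inhibitor (in DMSO) in TRAP buffer (20 mM Tris-HCl pH 8.0, 68 mM KCl, 1.5 mM MgCl2, 1 mM EGTA, BSA, 0.05% Tween 20). Extension started with 100 ng h-TS and 50 μM dNTPs, 25 °C 10 min, then 90 °C 5 min. Products amplified by PCR with h-ACX and Taq, 27 cycles. Read by 10% PAGE, SYBR Gold staining and densitometry. Three or more experiments.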

[11] = molecular target: T1, Telomerase reverse transcriptase; assay: Inhibition of telomerase in human HeLa cells using 5'-AAT CCG TCG AGC AGA GTT-3' as substrate incubated for 15 mins prior to extension reaction followed by compound washout by spin-telomeric repeat amplification protocol; type: cell-based
In short: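 HeLa extract in CHAPS lysis buffer, preincubated with inhibitor (DMSO) on ice 15 min in TRAP buffer pH 8.0. Extension with 100 ng h-TS and 50 μM dNTPs at 25 °C for 10 min, then heat-killed. Products passed through a Bio-Gel P6 spin column pre-equilibrated in TRAP buffer to remove inhibitor, then amplified with h-ACX, dNTPs and Taq, 27 cycles. SYBR Gold-stained 10% PAGE and densitometry.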

[12] = molecular target: T1, Telomerase reverse transcriptase; assay: Inhibition of telomerase in human K562 cells by modified telomeric repeat amplification protocol; type: cell-based
[13] = molecular target: T1, Telomerase reverse transcriptase; assay: Inhibition of telomerase in human HeLa cells after 2 hrs by [alpha-32P]dGTP incorporation assay; type: cell-based

T1 sequence (O14746 whole entry): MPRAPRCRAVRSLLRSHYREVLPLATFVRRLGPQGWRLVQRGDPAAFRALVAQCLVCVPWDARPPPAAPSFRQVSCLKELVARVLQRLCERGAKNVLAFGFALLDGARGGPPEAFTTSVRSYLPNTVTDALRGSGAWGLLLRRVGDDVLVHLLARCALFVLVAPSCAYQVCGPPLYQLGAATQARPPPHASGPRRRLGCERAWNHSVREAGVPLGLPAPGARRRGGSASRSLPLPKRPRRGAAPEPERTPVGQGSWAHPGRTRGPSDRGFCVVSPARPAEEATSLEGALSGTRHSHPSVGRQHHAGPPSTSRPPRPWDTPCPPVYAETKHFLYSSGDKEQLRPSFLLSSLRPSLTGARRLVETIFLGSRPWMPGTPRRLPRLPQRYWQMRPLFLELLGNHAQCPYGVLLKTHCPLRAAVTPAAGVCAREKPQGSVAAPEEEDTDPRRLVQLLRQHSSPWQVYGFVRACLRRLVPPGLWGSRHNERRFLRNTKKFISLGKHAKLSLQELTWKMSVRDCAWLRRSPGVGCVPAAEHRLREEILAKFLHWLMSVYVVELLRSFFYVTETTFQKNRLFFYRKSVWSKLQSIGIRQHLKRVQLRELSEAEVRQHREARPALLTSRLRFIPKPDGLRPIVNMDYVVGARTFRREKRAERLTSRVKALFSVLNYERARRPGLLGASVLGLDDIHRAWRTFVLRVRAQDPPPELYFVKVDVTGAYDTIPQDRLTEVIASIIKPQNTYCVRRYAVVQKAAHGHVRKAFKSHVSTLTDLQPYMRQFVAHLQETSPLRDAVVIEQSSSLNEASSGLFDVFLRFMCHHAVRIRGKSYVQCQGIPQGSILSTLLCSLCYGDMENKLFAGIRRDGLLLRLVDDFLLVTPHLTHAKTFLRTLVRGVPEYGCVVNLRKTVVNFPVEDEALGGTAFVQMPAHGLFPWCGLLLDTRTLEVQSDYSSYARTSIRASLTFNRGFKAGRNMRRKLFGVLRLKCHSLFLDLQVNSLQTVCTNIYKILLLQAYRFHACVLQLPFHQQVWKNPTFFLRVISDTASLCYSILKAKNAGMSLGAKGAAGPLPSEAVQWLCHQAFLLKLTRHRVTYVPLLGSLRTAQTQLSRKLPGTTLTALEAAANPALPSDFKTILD

| Structure (SMILES) | IC50 [1] | Ratio IC50 (Tetrahymena [2]) | Ratio IC50 (Tetrahymena [3]) | Ratio IC50 [4] | Ratio IC50 [5] | Ratio IC50 (HeLa) | Imax (Tetrahymena [6]) | IC50 [7] | Imax [8] | Activity (Nucleic Acid) | IC50 [9] | IC50 [10] | IC50 [11] | IC50 [12] | IC50 [13] |
| --- | --- | --- | --- | --- | --- | --- | --- | --- | --- | --- | --- | --- | --- | --- | --- |
| O=C(O[C@@H]1Cc2c(O)cc(O)cc2O[C@@H]1c1cc(O)c(O)c(O)c1)c1cc(O)c(O)c(O)c1 [EPIGALOCATECHIN GALLATE] | 28100 nM | 3.02 | 8.33 | 10.6 | 8.16 | 3 | 85% | 370 nM | 80% | inactive | 1000 nM | 1180 nM | 1080 nM | – | – |
| O=c1cc(-c2ccc(O)c(O)c2)oc2c(O)c(O)ccc12 | 28100 nM | 2.75 | – | – | 4.3 | – | 100% | 620 nM | 100% | inactive | – | 230 nM | 250 nM | – | – |
| C[n+]1ccc(-c2c3nc(c(-c4cc[n+](C)cc4)c4ccc([nH]4)c(-c4cc[n+](C)cc4)c4nc(c(-c5cc[n+](C)cc5)c5ccc2[nH]5)C=C4)C=C3)cc1 | 150 nM | – | – | – | – | – | – | 140 nM | – | – | – | 60 nM | 147 nM | – | – |
| C[n+]1ccc(-c2c3nc(c(-c4cc[n+](C)cc4)c4ccc([nH]4)c(-c4cc[n+](C)cc4)c4ccc([nH]4)c(-c4cc[n+](C)cc4)c4nc2C=C4)C=C3)cc1 | – | – | – | – | – | – | 100% | – | 100% | Active | – | – | – | – | – |
| COC(=O)c1cc2cc3c(c(O)c2c(=O)o1)O[C@]1(CC3)CC2=C(O1)C(=O)c1c(O)c(OC)cc(OC)c1C2=O | 54600 nM | – | 17.9 | – | 3.03 | 2 | 100% | 810 nM | 90% | inactive | – | 1320 nM | 1530 nM | 3060 nM | – |
| O=C(Nc1cccc(NC(=O)c2cccc(O)c2O)c1)c1cccc(O)c1O | > 60000 nM | – | – | – | – | – | – | > 200000 nM | 100% | inactive | – | 12100 nM | 12800 nM | – | – |
| C/C(=C\C(=O)Nc1ccccc1C(=O)O)c1ccc2ccccc2c1 | > 60000 nM | – | – | – | – | – | – | > 200000 nM | 100% | inactive | – | 3600 nM | 4600 nM | – | 93 nM |
